Source: ChEMBL document CHEMBL4311965, “Antimicrobial activity of amphipathic α,α-disubstituted β-amino amide derivatives against ESBL - CARBA producing multi-resistant bacteria; effect of halogenation, lipophilicity and cationic character” (Eur J Med Chem, 2019)
Values after ≈ are worked out from the molar mass of the structure shown.

Experiments:
[1] = test system: Escherichia coli; test: Antibacterial activity against multidrug-resistant Escherichia coli 50579417 producing oxcillinase-48 cultured in MHB medium assessed as reduction in bacterial growth incubated for 24 hrs by microdilution susceptibility test; assay type: functional; settings: Escherichia coli, 50579417, 24 h
How it was run: (§1)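 Broth microdilution per CLSI M07-A9 (modified). Working solutions made from concentrated DMSO stocks kept at r.t., diluted in double-distilled water, final DMSO <1%. Inoculum 1–1.2 x 10⁶ cells/mL in Mueller-Hinton broth, mixed 1:1 with compound. 37 °C, 24 h, four parallels. Read as OD₆₀₀. Where precipitation left residual OD, the point of major OD decrease was taken as the inhibitory concentration.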

[2] = test system: Pseudomonas aeruginosa; test: Antibacterial activity against multidrug-resistant Pseudomonas aeruginosa 50692520 producing Verona integron encoded metallo beta-lactamse cultured in MHB medium assessed as reduction in bacterial growth incubated for 24 hrs by microdilution susceptibility test; assay type: functional; settings: Pseudomonas aeruginosa, 50692520, 24 h; how it was run: as §1
[3] = Selectivity index, ratio of EC50 for hemolytic activity against human RBC to MIC for antibacterial activity against Escherichia coli ATCC 25922; assay type: toxicity; settings: human red blood cells (RBC)
How it was run: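 Selectivity index is the RBC haemolysis EC50 divided by the MIC against the E. coli or S. aureus reference strain.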

[4] = test system: Staphylococcus aureus; test: Antibacterial activity against Staphylococcus aureus ATCC 9144 cultured in MHB medium assessed as no bacterial growth incubated at 37 degC for 24 hrs by microdilution susceptibility test; assay type: functional; settings: ATCC 9144, 24 h
How it was run: (§2)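 Broth microdilution per CLSI M07-A9 with modifications. Inoculum about 2.5–3 x 10⁴ cells/mL in Mueller-Hinton broth, mixed 1:1 with test derivative. DMSO stocks diluted in double-distilled water, final DMSO <1%. Incubation 24 h at 37 °C (20 °C for C. glutamicum). Growth and sterility controls included; oxytetracycline reference.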

[5] = test system: Acinetobacter baumannii; test: Antibacterial activity against multidrug-resistant Acinetobacter baumannii K63-58 producing oxcillinase-23 cultured in MHB medium assessed as reduction in bacterial growth incubated for 24 hrs by microdilution susceptibility test; assay type: functional; settings: K63-58, 24 h; how it was run: as §1
[6] = test system: Enterococcus faecium; test: Antibacterial activity against multidrug-resistant Enterococcus faecium 50758899 cultured in BHIB medium assessed as reduction in bacterial growth incubated for 24 hrs by microdilution susceptibility test; assay type: functional; settings: Enterococcus faecium, 50758899, 24 h
How it was run: (§3)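 Enterococci grown in Brain Heart Infusion broth, otherwise broth microdilution per CLSI M07-A9 (modified). Concentrated DMSO stocks kept at r.t. and diluted in double-distilled water, final DMSO <1%. Inoculum 1–1.2 x 10⁶ cells/mL mixed 1:1 with compound. 37 °C, 24 h, four parallels. OD₆₀₀ read-out, lowest concentration with no growth.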

[7] = test system: Pseudomonas aeruginosa; test: Antibacterial activity against multidrug-resistant Pseudomonas aeruginosa 50692172 producing New Delhi metallo-beta-lactamase-1 cultured in MHB medium assessed as reduction in bacterial growth incubated for 24 hrs by microdilution susceptibility test; assay type: functional; settings: Pseudomonas aeruginosa, 50692172, 24 h; how it was run: as §1
[8] = Drug metabolism in Sprague-Dawley rat liver microsomes assessed as CYP450-mediated 2-[[2-(aminomethyl)-3-[3,5-bis(trifluoromethyl)phenyl]-2-[[3,5-bis(trifluoromethyl)phenyl]methyl]propanoyl]amino]acetic acid formation incubated up to 3 hrs in presence of NADPH regenerating system by RP-HPLC-MS analysis; assay type: ADME
How it was run: (§4)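 Substrate at 1 µL of 100 µM aqueous stock in 100 mM potassium phosphate, pH 7.4, with NADPH regenerating system. Pooled male Sprague–Dawley rat liver microsomes (20 mg/mL stock) added, then incubated at 37 °C. Sampled at 0–180 min and quenched with cold methanol containing propranolol internal standard. Analysed by RP-HPLC–HRMS in positive ESI mode. Metabolites confirmed by HCD MS2. Triplicate incubations.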

[9] = test system: Acinetobacter baumannii; test: Antibacterial activity against multidrug-resistant Acinetobacter baumannii K47-42 producing oxcillinase-23 cultured in MHB medium assessed as reduction in bacterial growth incubated for 24 hrs by microdilution susceptibility test; assay type: functional; settings: K47-42, 24 h; how it was run: as §1
[10] = Drug metabolism in Sprague-Dawley rat liver microsomes assessed as CYP450-mediated N-(2-aminoethyl)-2-(aminomethyl)-2-[(3,5-bis(trifluoromethyl)phenyl)methyl]-3-(4-hydroxy-3,5-bis(trifluoromethyl)phenyl)propanamide formation incubated up to 3 hrs in presence of NADPH regenerating system by RP-HPLC-MS analysis; assay type: ADME; how it was run: as §4
[11] = test system: Pseudomonas aeruginosa; test: Antibacterial activity against multidrug-resistant Pseudomonas aeruginosa K34-7 producing Verona integron encoded metallo beta-lactamse-2 cultured in MHB medium assessed as reduction in bacterial growth incubated for 24 hrs by microdilution susceptibility test; assay type: functional; settings: K34-7, 24 h; how it was run: as §1
[12] = test system: Enterococcus faecium; test: Antibacterial activity against multidrug-resistant Enterococcus faecium TUH50-22 cultured in BHIB medium assessed as reduction in bacterial growth incubated for 24 hrs by microdilution susceptibility test; assay type: functional; settings: TUH50-22, 24 h; how it was run: as §3
[13] = test system: Erythrocyte; test: Hemolytic activity against human RBC incubated for 1 hr; assay type: cell-based
How it was run: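 Heparinized human blood washed three times in warm PBS and set to 10% hct. Erythrocytes at 1% v/v final, with compound in PBS (DMSO <1%), shaken 1 h at 37 °C and then centrifuged. Supernatant absorbance read at 405 and 545 nm after PBS background subtraction. Haemolysis taken relative to 1% Triton X-100. Three independent replicates, EC50 averaged.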

[14] = test system: Corynebacterium glutamicum; test: Antibacterial activity against Corynebacterium glutamicum ATCC 13032 cultured in MHB medium assessed as no bacterial growth incubated at 20 degC for 24 hrs by microdilution susceptibility test; assay type: functional; settings: ATCC 13032, 24 h; how it was run: as §2
[15] = Drug metabolism in Sprague-Dawley rat liver microsomes assessed as CYP450-mediated 4-[2-(aminomethyl)-3-[3,5-bis(trifluoromethyl)phenyl]-2-(4,5-dihydrooxazol-3-ium-2-yl)propyl]-2,6-bis(trifluoromethyl)phenol formation incubated up to 3 hrs in presence of NADPH regenerating system by RP-HPLC-MS analysis; assay type: ADME; how it was run: as §4
[16] = test system: Escherichia coli; test: Antibacterial activity against Escherichia coli ATCC 25922 cultured in MHB medium assessed as no bacterial growth incubated at 37 degC for 24 hrs by microdilution susceptibility test; assay type: functional; settings: ATCC 25922, 24 h; how it was run: as §2
[17] = test system: HepG2; test: Cytotoxicity against human HepG2 cells assessed as reduction in cell viability incubated for 4 hrs by CellTiter 96 Aqueous One Solution Reagent based assay; settings: HepG2, 4 h
How it was run: (§5)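 HepG2 and MRC-5 cells seeded at 35 000 and 15 000 cells/well respectively, then held overnight at 37 °C, 5% CO₂. Compounds in serum-free MEM Earle's applied for 4 h. MTS reagent (CellTiter 96 AQueous One) added for a further 1 h, absorbance read at 485 nm. Survival expressed relative to medium (negative) and Triton X-100 (positive) controls.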

[18] = Aqueous solubility of the compound in DMSO; assay type: physicochemical
[19] = test system: MRC5; test: Cytotoxicity against human MRC5 cells assessed as reduction in cell viability incubated for 4 hrs by CellTiter 96 Aqueous One Solution Reagent based assay; settings: MRC5, 4 h; how it was run: as §5
[20] = test system: Escherichia coli; test: Antibacterial activity against multidrug-resistant Escherichia coli 50639799 producing Verona integron encoded metallo beta-lactamse-29 cultured in MHB medium assessed as reduction in bacterial growth incubated for 24 hrs by microdilution susceptibility test; assay type: functional; settings: Escherichia coli, 50639799, 24 h; how it was run: as §1

**Q.** What does the source list for NCCNC(=O)C(CN)(Cc1cc(C(F)(F)F)cc(C(F)(F)F)c1)Cc1cc(C(F)(F)F)cc(C(F)(F)F)c1?
**A.** MIC [1]: 16 µg/mL (≈ 27.4 µM); MIC [2]: > 32 µg/mL; selectivity ratio [3]: 12; MIC [4]: 4 µg/mL (≈ 6.86 µM); MIC [5]: 8 µg/mL (≈ 13.7 µM); MIC [6]: 4 µg/mL (≈ 6.86 µM); MIC [7]: 32 µg/mL (≈ 54.8 µM); Drug metabolism [8]: Metabolite_Notdetected; MIC [9]: 16 µg/mL (≈ 27.4 µM); Drug metabolism [10]: Metabolite_Notdetected; MIC [11]: > 32 µg/mL; MIC [12]: 8 µg/mL (≈ 13.7 µM); EC50 [13]: 48 µg/mL (≈ 82.3 µM); MIC [14]: 1 µg/mL (≈ 1.71 µM); Drug metabolism [15]: Metabolite_Notdetected; MIC [16]: 4 µg/mL (≈ 6.86 µM); EC50 [17]: 11 µg/mL (≈ 18.9 µM); solubility [18]: Soluble; EC50 [19]: 11 µg/mL (≈ 18.9 µM); MIC [20]: 16 µg/mL (≈ 27.4 µM)
